esBAF inh – Bmi1 luciferase reporter increase in mESCs, primary screen, esBAF inhibitor project, mouse ES cells, Bmi1 luciferase knock-in, single point; actives 2% (n = 350,000); reporter increase, % at 12.5 µM; AID 602393, 2012; 24 h; 100% = twice the neutral-well signal; in the data active = activation above about 40%; inconclusive = no clear call, values can overlap the other calls;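 note: a rise in the Bmi1 reporter signal indicates esBAF inhibition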
HIV Env fusion – inhibitors of HIV-1 Env-driven cell-cell fusion, primary screen, HeLa-JRFL effector, CEM21 target cells, luciferase | inhibition, % at 12.3 µM | actives 1.1% (n = 360,000) | AID 651610, 2012;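 active = mean replicate inhibition score of at least 50 and every replicate individually at or above 50; inconclusive = only one of the two criteria met; inactive = mean below 50 and not all replicates reaching 50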
Wnt bcat act – Wnt/beta-catenin pathway activators, primary screen, cell-based, plate reader, single point | AID 743398, 2014 | activation, % at 9.35 µM | Wnt/beta-catenin reporter cell assay, activator | actives 1.2% (n = 300,000); in the data active = activation above about 30%, passing the limit was not always enough; inconclusive = no clear call, values can overlap the other calls
ERAP1 HTS inh – human ERAP1 aminopeptidase inhibitors, primary screen, biochemical, single point, plate reader; Endoplasmic reticulum aminopeptidase 1 (Homo sapiens), Q9NZ08; recombinant ERAP1, Leu-AMC fluorescence, 60 min; inhibition, % at 10.7 µM; actives 0.15% (n = 340,000); AID 652197, 2013;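 active = mean replicate inhibition of at least 30%, or all replicates individually reaching that 30% level; inactive = mean below 30% and not every replicate reaching it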
Target sequence (Q9NZ08 whole entry, looked up): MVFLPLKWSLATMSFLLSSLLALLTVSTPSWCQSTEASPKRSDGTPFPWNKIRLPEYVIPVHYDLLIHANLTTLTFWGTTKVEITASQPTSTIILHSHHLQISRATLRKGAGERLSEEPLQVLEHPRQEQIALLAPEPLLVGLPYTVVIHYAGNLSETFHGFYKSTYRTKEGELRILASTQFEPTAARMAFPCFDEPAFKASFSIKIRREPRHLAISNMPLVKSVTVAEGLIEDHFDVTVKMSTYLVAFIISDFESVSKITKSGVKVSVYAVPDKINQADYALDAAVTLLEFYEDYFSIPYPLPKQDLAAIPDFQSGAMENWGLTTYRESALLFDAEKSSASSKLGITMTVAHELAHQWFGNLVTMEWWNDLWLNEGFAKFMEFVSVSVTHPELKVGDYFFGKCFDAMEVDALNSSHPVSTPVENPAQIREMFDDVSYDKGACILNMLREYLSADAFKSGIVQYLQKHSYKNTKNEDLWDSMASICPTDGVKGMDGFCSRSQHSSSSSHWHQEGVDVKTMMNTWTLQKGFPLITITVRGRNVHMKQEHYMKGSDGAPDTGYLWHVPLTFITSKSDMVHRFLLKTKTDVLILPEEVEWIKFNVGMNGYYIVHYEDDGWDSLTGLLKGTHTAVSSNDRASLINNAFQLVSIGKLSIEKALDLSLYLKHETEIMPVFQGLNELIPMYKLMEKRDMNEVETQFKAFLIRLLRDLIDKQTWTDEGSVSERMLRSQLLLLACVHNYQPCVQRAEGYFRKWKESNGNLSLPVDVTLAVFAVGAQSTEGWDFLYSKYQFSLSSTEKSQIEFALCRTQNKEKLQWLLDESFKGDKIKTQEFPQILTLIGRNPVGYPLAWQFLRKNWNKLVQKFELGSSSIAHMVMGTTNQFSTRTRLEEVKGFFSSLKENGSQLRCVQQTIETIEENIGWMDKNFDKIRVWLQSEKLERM
Cneo AK release – Cryptococcus neoformans cell lysis inducers, primary screen, AK release luminescence, single concentration | C. neoformans lysis, adenylate kinase release luminescence, 4 h; normalised: neutral wells 0, clomiphene wells 100 | lysis activity, % at 15 µM | actives 0.2% (n = 360,000) | AID 651654, 2012;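 active = mean lysis activity across replicates of at least 80%, whatever share of replicates individually reach that level; inactive = mean lysis activity below 80%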
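Signal: Adenylate kinase release luminescence | Assay system: Log-phase Cryptococcus neoformans yeast cells | Input: Cells at 5 × 10^6 per mL | Buffer or medium: Fresh YPD growth medium | Compound: Single dose | Schedule: Static 4 h at 37 °C with compound, 1 h detection | Controls: Clomiphene | Read-out: Luminescence rise reflecting yeast cell lysis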
MITF act – activators of MITF-driven TRPM1 promoter reporter, primary screen, cell-based, SK-MEL-5, luciferase, single point | activation, % at 12.5 µM | SK-MEL-5 TRPM1-promoter luciferase, 24 h; % of positive control, neutral wells = 0 | actives 0.75% (n = 300,000) | AID 588334, 2011;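 active = mean activation of at least 80% with every replicate also reaching 80%; inconclusive = mean reaches 80% but some replicate falls short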
Of the large screens only hits and unclear results are named; the others gave an inactive call; ! = not confirmed by another sample. Most compounds without a hit are left out; they make up all but 3.5% or so of the library.

O=C1NC(=O)C2(Cc3ccccc3N3CCCC32)C(=O)N1c1ccccc1 (stereo not drawn)	none (no result: ERAP1 HTS inh)
NC(=O)c1c(Br)n(C2OC(CO)C(O)C2O)c2ncnc(N)c12 (stereo not drawn)	HIV Env fusion 71 (no result: esBAF inh, Cneo AK release, MITF act)
COC(=O)C1=C(c2ccc(F)cc2OCc2ccccc2)C[C@@H]2CC[C@H]1N2C(=O)NC1Cc2ccccc2C1	HIV Env fusion 57
COC(=O)[C@H]1[C@H](CO)[C@H]2Cn3c(ccc(-c4ccncc4)c3=O)[C@@H]1N2CCc1ccccc1	none (no result: HIV Env fusion, Wnt bcat act, MITF act)
CCOC(=O)[C@@H]1[C@@H]2NC(=S)N(C)[C@@]1(C)Oc1ccccc12	none (no result: esBAF inh, Wnt bcat act, MITF act)
O=C1NC(=O)C2(Cc3ccccc3N3CCCC32)C(=O)N1 (stereo not drawn)	HIV Env fusion 61 (no result: Wnt bcat act, ERAP1 HTS inh)
CNc1ccc2nc3ccccc3[n+](C)c2c1	none
Cc1ccc(OC(=O)N(C)C[C@@H]2OCc3ccccc3-c3c(n(C)c4ccccc34)C(=O)N([C@@H](C)CO)C[C@H]2C)cc1	none (no result: esBAF inh, HIV Env fusion, Wnt bcat act, Cneo AK release, MITF act)
COc1cccc(C2C([N+](=O)[O-])=C(N)Oc3c2c(=O)oc2ccccc32)c1 (stereo not drawn)	none (no result: ERAP1 HTS inh, MITF act)
CCOC(=O)[C@@H]1[C@@H]2NC(=O)N(C)[C@@]1(C)Oc1ccccc12	none (no result: esBAF inh, Wnt bcat act, MITF act)
C[N+](C)(C)CC1CCCC1=O (stereo not drawn)	ERAP1 HTS inh 80 (no result: esBAF inh, Cneo AK release, MITF act)
O=C1CNC[C@H]2[C@@H](c3ccc(Br)cc3)[C@@H](CO)N12	none (no result: esBAF inh, HIV Env fusion, Wnt bcat act, Cneo AK release, MITF act)
COCCNC(=O)N1[C@H]2CC[C@@H]1C(C(=O)OC)=C(c1ccc(-c3ccccc3)c(F)c1)C2	HIV Env fusion 57
Cc1ccc(S(=O)(=O)CC(C)(O)C(=O)Nc2cccc(C(F)(F)F)c2)cc1 (stereo not drawn)	HIV Env fusion 68 (no result: Wnt bcat act, ERAP1 HTS inh)
CCOC(=O)c1ccccc1N	none (no result: HIV Env fusion)
COC(=O)[C@@H]1[C@@H](CO)[C@@H]2Cn3c(ccc(/C=C/c4ccccc4)c3=O)[C@H]1N2C(=O)C1CC1	none (no result: HIV Env fusion, Wnt bcat act, MITF act)
O=C(Cc1ccccn1)N1CC2(C1)[C@H](c1ccccc1)[C@@H](CO)N2Cc1ccccn1	none (no result: esBAF inh, HIV Env fusion, Wnt bcat act, Cneo AK release, MITF act)
C[N+]1(C)[C@@H]2CC[C@H]1CC(OC(=O)[C@@H](CO)c1ccccc1)C2 (stereo partly drawn)	none
COC(=O)C1=C(c2ccc(F)cc2OCc2ccccc2)C[C@@H]2CC[C@H]1N2C(=O)NCc1ccc(F)cc1	none
CCOC(=O)c1cc2c(cn1)[nH]c1ccccc12	esBAF inh 50
N#Cc1cccc(-c2ccc([C@H]3[C@H]4CN(C(=O)Cc5ccncc5)CCCCN4[C@H]3CO)cc2)c1	none (no result: esBAF inh, HIV Env fusion, Wnt bcat act, MITF act)
CN1C(=O)/C(=C/c2ccc(N3CCCCCC3)o2)C(=O)NC1=S	Wnt bcat act 44 (no result: ERAP1 HTS inh, MITF act)
C[n+]1c2ccccc2nc2ccc(NCCO)cc21	HIV Env fusion 57
O=Cc1cn(Cc2c(F)cccc2Cl)nc1-c1ccccc1	none (no result: ERAP1 HTS inh, Cneo AK release)
COc1cc([C@H]2OC[C@H]3[C@@H]2CO[C@@H]3c2cc(OC)c(O[C@@H]3O[C@H](CO)[C@@H](O)[C@H](O)[C@H]3O)c(OC)c2)cc(OC)c1O[C@H]1O[C@@H](CO)[C@H](O)[C@@H](O)[C@@H]1O	none (no result: ERAP1 HTS inh)
CCCCn1c(=O)c(C(=O)Nc2ncccc2C)c(O)c2ccccc21	HIV Env fusion inconclusive
N#Cc1c(Br)n(C2OC(CO)C(O)C2O)c2ncnc(N)c12 (stereo not drawn)	none (no result: esBAF inh, Cneo AK release, MITF act)
CC=Cc1ccc2n(c1=O)C[C@@H]1[C@@H](CO)[C@H](C(=O)O)[C@H]2N1S(=O)(=O)c1ccccc1C (mixture of isomers)	none (no result: HIV Env fusion, Wnt bcat act, MITF act)
O=C(C1CC(c2ccc(Cl)c(Cl)c2)=NO1)N1CCC2(CC1)OCCO2 (stereo not drawn)	esBAF inh 80, MITF act 117 (no result: HIV Env fusion, Wnt bcat act, ERAP1 HTS inh)
O=C1CNC[C@@H]2[C@H](c3ccc(Br)cc3)[C@@H](CO)N12	none (no result: esBAF inh, HIV Env fusion, Wnt bcat act, Cneo AK release, MITF act)
Cc1cc(C=C2C(=O)NC(=S)NC2=O)c(C)n1C1CCCC1	esBAF inh 48
COC(=O)[C@@H]1[C@@H](CO)[C@@H]2Cn3c(cccc3=O)[C@H]1N2C(=O)C1CCCC1	none (no result: HIV Env fusion, Wnt bcat act, MITF act)
Cc1ccc(/C=C2\C(=O)NC(=O)N(Cc3ccccc3Cl)C2=O)o1	ERAP1 HTS inh 50 (no result: esBAF inh, Cneo AK release)
C[C@@H]1CN([C@@H](C)CO)C(=O)CCCn2nncc2CO[C@H]1CN(C)C(=O)Oc1cccc2ccccc12	Cneo AK release 88! (no result: MITF act)
CN1/C(=C\C=Nc2ccccc2)C(C)(C)c2ccccc21	HIV Env fusion 64 (no result: ERAP1 HTS inh)
Cc1ccc(N)c(N)c1	MITF act 99 (no result: HIV Env fusion)
O=C1CNC[C@@H]2[C@@H](c3ccc(Br)cc3)[C@@H](CO)N12	none (no result: esBAF inh, HIV Env fusion, Wnt bcat act, Cneo AK release, MITF act)
CCc1ccc(-c2nn(Cc3ccccc3)cc2C=O)cc1	esBAF inh 67
N#Cc1cn(C2OC(CO)C(O)C2O)c2ncnc(N)c12 (stereo not drawn)	HIV Env fusion 85 (no result: esBAF inh, Cneo AK release, MITF act)
COc1ccc(C#Cc2ccc([C@@H]3[C@@H](CO)N4CCCCN(C(=O)Cc5cccnc5)C[C@H]34)cc2)cc1	none (no result: esBAF inh, HIV Env fusion, Wnt bcat act, MITF act)
COCC#Cc1ccc([C@@H]2[C@@H](CO)N3CCCCN(C(=O)Cc4ccccn4)C[C@@H]23)cc1	none (no result: esBAF inh, HIV Env fusion, Wnt bcat act, MITF act)
O=C1C(=O)c2ccccc2-c2ccccc21	esBAF inh inconclusive, HIV Env fusion 91
COc1ccc(C#Cc2ccc([C@@H]3[C@H](CO)N4CCCCN(C(=O)Cc5cccnc5)C[C@@H]34)cc2)cc1	none (no result: esBAF inh, HIV Env fusion, Wnt bcat act, MITF act)
COc1ccc(NC2=NC(C)(C)CS2)cc1	MITF act 95
C[N+]1(C)CCC(OC(=O)C(c2ccccc2)c2ccccc2)CC1	ERAP1 HTS inh 92
O=C(O)[C@@H]1[C@@H](CO)[C@@H]2Cn3c(ccc(C4=CCCC4)c3=O)[C@H]1N2C(=O)Cc1ccccn1	none (no result: HIV Env fusion, Wnt bcat act, MITF act)
CN(C)C1C(=O)C(C(N)=O)=C(O)C2(O)C(=O)C3=C(O)c4c(O)cccc4C(C)(O)C3C(O)C12 (stereo not drawn)	HIV Env fusion 63
Cc1nnc(SCc2nc3ccccc3c(=O)n2-c2ccccc2Cl)n1N	HIV Env fusion 119 (no result: ERAP1 HTS inh)
O=C(Nc1ccncc1)c1cccn(Cc2ccccc2)c1=O	HIV Env fusion 56 (no result: esBAF inh, Cneo AK release)
C/C=C/c1ccc(C2[C@@H]3CN(C(=O)CN(C)C)C[C@H]2N3)cc1 (stereo partly drawn)	none (no result: esBAF inh, HIV Env fusion, Wnt bcat act, Cneo AK release, MITF act)
O=C(Cc1ccccn1)N1CCCCN2[C@H](CO)[C@H](c3ccc(C#Cc4ccccc4)cc3)[C@H]2C1	none (no result: esBAF inh, HIV Env fusion, Wnt bcat act, MITF act)
